Positions count from the first letter of the chain named. Like-named read-outs stand apart in the source and are kept apart here. Values belong to the compound of their own block, whether it stands above or below them.
Columns and labels:
ferric WT DHP B [1] = molecular target: T1, ferric WT DHP B (Amphitrite ornata, UniProt Q9NAV7); assay: H2O2-dependent oxidation of haloindoles monitored by HPLC; format: biochemical; conditions: for conversion (%): 5 min
T1 sequence (Q9NAV7 1-138): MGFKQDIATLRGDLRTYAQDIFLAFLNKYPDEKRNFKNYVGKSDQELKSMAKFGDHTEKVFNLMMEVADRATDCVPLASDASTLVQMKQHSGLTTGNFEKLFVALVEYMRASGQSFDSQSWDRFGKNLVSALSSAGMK
How it was run: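 Triplicate reactions at 25 °C in 5% MeOH/100 mM KPi, pH 7, unless pH varied. Ferric DHP B (10 μM final) was premixed with substrate (500 μM final), and reactions were started with H2O2 (500 μM). Additives: 10% v/v DMSO, 500 μM mannitol, SOD, or buffer containing 500 mM sodium formate. Reactions were quenched with excess catalase after 5 min and diluted 10-fold. C18 reverse-phase HPLC used photodiode-array detection, with conversion from standard calibration curves.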

DHP B Oxyferrous = molecular target: T2, DHP B Oxyferrous (Amphitrite ornata, UniProt Q9NAV7); assay: H2O2-dependent oxidation of haloindoles monitored by HPLC, oxyferrous enzyme; format: biochemical; conditions: DHP B Oxyferrous 10 μM; [haloindole] = [H2O2] = 500 μM; pH 7, 25 °C, 5 min
T2 sequence (Q9NAV7 1-138): T1 sequence (Q9NAV7 1-138)
How it was run: (§1)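 Triplicate reactions at 25 °C, pH 7, in 5% MeOH/100 mM KPi. Enzyme (10 μM final; ferric isoenzyme A or oxyferrous DHP B) was premixed with haloindole (500 μM), and reactions were started with 500 μM H2O2. After 5 min, reactions were quenched with excess catalase and diluted 10-fold in buffer. Analysis was by C18 reverse-phase HPLC (water/TFA to MeCN gradient) with diode-array detection, quantified against standard calibration curves.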

DHP A Ferric = assay: H2O2-dependent oxidation of haloindoles monitored by HPLC, isoenzyme A; format: biochemical, Amphitrite ornata; conditions: DHP A Ferric 10 μM; [haloindole] = [H2O2] = 500 μM; pH 7, 25 °C, 5 min
How it was run: as §1

[2] = molecular target: T3, horseradish peroxidase (HRP) (Armoracia rusticana, UniProt P00433); assay: H2O2-dependent oxidation of 5-Br-indole monitored by HPLC, HRP; format: biochemical; conditions: HRP 10 μM; [haloindole] = [H2O2] = 500 μM; pH 7, 25 °C, 5 min; n.d. = none detected
T3 sequence (P00433 31-338 limits assumed): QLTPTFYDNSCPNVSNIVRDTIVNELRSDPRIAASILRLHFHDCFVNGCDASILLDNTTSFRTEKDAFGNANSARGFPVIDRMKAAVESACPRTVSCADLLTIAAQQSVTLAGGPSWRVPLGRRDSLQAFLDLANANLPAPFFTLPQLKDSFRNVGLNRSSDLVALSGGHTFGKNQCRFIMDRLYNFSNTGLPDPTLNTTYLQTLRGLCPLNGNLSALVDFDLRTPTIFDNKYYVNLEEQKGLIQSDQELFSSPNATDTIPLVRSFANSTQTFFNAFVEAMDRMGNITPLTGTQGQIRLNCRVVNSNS

[3] = molecular target: horse heart myoglobin (hhMb) (Equus caballus, UniProt P68082); assay: H2O2-dependent oxidation of 5-Br-indole monitored by HPLC, myoglobin; format: biochemical; conditions: hhMb 10 μM; [haloindole] = [H2O2] = 500 μM; pH 7, 25 °C, 5 min; n.d. = none detected
ferric WT DHP B [4] = molecular target: T1, ferric WT DHP B; assay: 5-haloindole binding studies
WT DHP B Compound ES = molecular target: T4, WT DHP B Compound ES (Amphitrite ornata, UniProt Q9NAV7); assay: Double-mixing stopped-flow UV-vis, preformed Compound ES; format: biochemical
T4 sequence (Q9NAV7 1-138): T1 sequence (Q9NAV7 1-138)
How it was run: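 Double-mixing rapid-scan stopped-flow UV-vis at 20 °C in 5% MeOH/100 mM KPi, pH 7. Ferric wild-type DHP B (10 μM) was mixed with 10 equiv H2O2 and aged 350 ms to accumulate Compound ES. It was then mixed with 10, 25 or 50 equiv 5-Br-indole, and 800 scans were taken over 83 s. Spectra were fitted to component time courses.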

[5] = molecular target: T5, DHP B(Y28F/Y38F) Compound I (Amphitrite ornata, UniProt Q9NAV7, Y29F/Y39F); assay: Double-mixing stopped-flow UV-vis, preformed Compound I; format: biochemical
T5 sequence (Q9NAV7 1-138 Y29F/Y39F): T1 sequence (Q9NAV7 1-138) with Y29F, Y39F

oxyferrous DHP B = molecular target: T6, oxyferrous DHP B (Amphitrite ornata, UniProt Q9NAV7); assay: Stopped-flow UV-vis with oxyferrous DHP B / Compound II; format: biochemical; conditions: preincubated with 2.5 equiv 5-Br-indole, 5 equiv H2O2, pH 7
T6 sequence (Q9NAV7 1-138): T1 sequence (Q9NAV7 1-138)
How it was run: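 Single-mixing rapid-scan stopped-flow at 20 °C in 5% MeOH/100 mM KPi, pH 7.0. Oxyferrous DHP B (10 μM) was preincubated with 2.5 equiv 5-Br-indole, then rapidly mixed with 5 equiv H2O2. 800 spectra were collected over 83 s. Spectra were fitted to component species to obtain relative concentration time courses.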

ferric WT DHP B [6] = molecular target: T1, ferric WT DHP B; conditions: cited from earlier work
ferric DHP B = molecular target: T7, ferric DHP B (Amphitrite ornata, UniProt Q9NAV7); assay: Reactivity studies of 5-Br-3-oxindole by UV-vis; format: biochemical
T7 sequence (Q9NAV7 1-138): T1 sequence (Q9NAV7 1-138)
How it was run: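 5-Br-3-acetoxyindole (250 μM) was incubated <1 min with or without 10 μM ferric wild-type DHP B in 5% MeOH/100 mM KPi, pH 7, in a quartz cuvette. Porcine liver esterase (45 U) started the reaction, and UV-vis spectra were taken over time, aerobically or anaerobically (argon-degassed solutions, glovebox, sealed cuvette). Indigo product was quantified at 659 nm using ε = 22 140 M–1 cm–1.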

[7] = DHP B Ferric, anaerobic, [haloindole] = [H2O2] = 500 μM, pH 7, 25 °C
[8] = 10 equiv 5-Br-indole, 10 equiv H2O2, pH 7
[9] = read-out: apparent dissociation constant (Kd), 10 μM ferric WT DHP B, 100 mM KPi pH 7, 10% MeOH

Chain of horse heart myoglobin (hhMb) (P68082 whole entry): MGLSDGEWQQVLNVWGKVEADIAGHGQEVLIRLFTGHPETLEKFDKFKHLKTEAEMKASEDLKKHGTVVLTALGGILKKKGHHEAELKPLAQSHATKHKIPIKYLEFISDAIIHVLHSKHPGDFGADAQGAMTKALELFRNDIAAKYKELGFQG

conversion (%) (ferric WT DHP B [1]; DHP B Ferric + 500 μM 4-BP, pH 7, 25 °C): 23.2 (±5.1) %
conversion (%) (ferric WT DHP B [1]; DHP B Ferric + 500 μM mannitol, pH 7, 25 °C): 46.2 (±1.6) %
conversion (%) (ferric WT DHP B [1]; DHP B Ferric + 500 mM formate, pH 7, 25 °C): 45.8 (±1.1) %
conversion (%) (ferric WT DHP B [1]; DHP B Ferric + 10% DMSO, pH 7, 25 °C): 45.0 (±4.4) %
conversion (%) (ferric WT DHP B [1]; DHP B Ferric + SOD ∼2 U/μL, pH 7, 25 °C): 46.1 (±0.7) %
conversion (%) (ferric WT DHP B [1]; [7]): 53.3 (±0.3) %
conversion (%) (ferric WT DHP B [1]; DHP B Ferric, pH 5, 25 °C): 63.4 (±0.1) %
conversion (%) (ferric WT DHP B [1]; DHP B Ferric, pH 6, 25 °C): 54.7 (±1.9) %
conversion (%) (ferric WT DHP B [1]; DHP B Ferric, pH 8, 25 °C): 34.4 (±2.4) %
conversion (%) (DHP B Oxyferrous): 44.9 (±4.8) %
conversion (%) (DHP A Ferric): 20.3 (±1.7) %
conversion (%) [2]: no reactivity
conversion (%) [3]: no reactivity
Kd (ferric WT DHP B [4]): 150 ± 10 µM
kobs, formation of mixture of oxyferrous and ferric DHP B at longer observation times (WT DHP B Compound ES; [8]): (1.39 ± 0.08) × 10^–2 s^–1
kobs, reduction of preformed Compound ES to ferric DHP B (WT DHP B Compound ES; [8]): (2.54 ± 0.05) × 10^5 M^–1 s^–1
time for reduction of Compound ES (within mixing time) (WT DHP B Compound ES; ≥25 equiv 5-Br-indole): < 2.5 ms
time to conversion to oxyferrous DHP B(Y28F/Y38F) ([5]; 10 equiv 5-Br-indole): 697 s
time to conversion to oxyferrous DHP B(Y28F/Y38F) ([5]; 50 equiv 5-Br-indole): 120 s
kobs, conversion of oxyferrous DHP B to Compound II (oxyferrous DHP B): (3.30 ± 0.01) × 10^–2 s^–1
Compound: Brc1ccc2[nH]ccc2c1 [5-Br-indole]

Kd (ferric WT DHP B [4]; [9]): 317 ± 23 µM
Compound: Clc1ccc2[nH]ccc2c1 [5-Cl-indole]

conversion (%) (ferric WT DHP B [1]; [7]): 40.1 (±0.9) %
conversion (%) (DHP A Ferric): 15.7 (±0.7) %
Compound: Brc1cccc2[nH]ccc12 [4-Br-indole]

Kd (ferric WT DHP B [4]; [9]): 62 ± 10 µM
Compound: Ic1ccc2[nH]ccc2c1 [5-I-indole]

reactivity lower than 5-Br-indole (ferric WT DHP B [1]; ferric WT DHP B, pH 7): 2 fold
Compound: c1ccc2[nH]ccc2c1 [indole]

Compound: Oc1ccc(Br)cc1 [4-bromophenol, reference compound]
attenuation in reactivity of 5-Br-indole (ferric WT DHP B [1]; in the presence of 500 μM 4-bromophenol): 2 fold
Kd (ferric WT DHP B [6]): ~1200 µM

product distribution of 5-Br-indole reaction (HPLC) (ferric WT DHP B [1]; 5-Br-indole 500 μM, DHP B 10 μM, H2O2 500 μM, pH 7, 1a determined from mass balance): ~2%
5,5′-Br2-indigo formation aerobic versus anaerobic (ferric DHP B; DHP present): ~4 fold
5,5′-Br2-indigo formed in the presence of DHP versus the absence of enzyme (ferric DHP B; aerobic, after 5 min): 45 fold
5,5′-Br2-indigo concentration formed from 5-Br-3-oxindole (ferric DHP B; anaerobic, 10 μM DHP, after 10 min): ~8 µM
Compound: O=C1/C(=C2\Nc3ccc(Br)cc3C2=O)Nc2ccc(Br)cc21 [5,5′-Br2-indigo, (E)-5,5′-dibromo-[2,2′-biindolinylidene]-3,3′-dione]

changes in the optical difference spectra upon binding (ferric WT DHP B [4]; even at the highest concentrations tested (up to 100 equiv)): No significant changes
Compound: Fc1ccc2[nH]ccc2c1 [5-F-indole]
